Measured values as given in ChEMBL document CHEMBL2069262, “Stimulation of Glucose-Dependent Insulin Secretion by a Potent, Selective sst3 Antagonist” (ACS Med Chem Lett, 2012).
Values belong to the molecule of their own block, whether it stands above or below them. Calls of active or inactive are those of the source. The rule behind the calls is not given here. Positions of bridges follow the written chain, without caps; N, C: chain ends. Non-standard residues stand in square brackets, D forms with d. Residues, ends and D or L forms follow the SMILES beside them. *: point of attachment. Threoninol(2S,3R) = C[C@@H](O)[C@H](CO)N*

Experiments:
[1] = molecular target: T1, Somatostatin receptor type 3 (Homo sapiens, UniProt P32745); experiment: Displacement of [125I]SS-14 from human SST3 receptor expressed in CHO cells after 60 mins by scintillation counting; format: cell-based
[2] = molecular target: T1, Somatostatin receptor type 3; format: functional, cell-based, CHO
[3] = Activation of glucose-stimulated insulin secretion in C57BL/6J mouse pancreatic islets at 10 uM after 1 hr by ELISA in presence of 2 mM glucose; format: functional; settings: Pancreatic islet
How it was run: (§1)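 Pancreatic islets were isolated from normal C57BL/6J mice. Insulin secretion was measured at 2 and 16 mM glucose. Treatments were test agent at 10 μM, octreotide at 50 nM, the two combined, DMSO as negative control and GLP-1 at 10 nM as positive control. n = 4.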

[4] = molecular target: T2, Somatostatin receptor type 3 (Mus musculus, UniProt P30935); experiment: Displacement of [125I]SS-14 from mouse SST3 receptor expressed in CHO cells after 60 mins by scintillation counting; format: cell-based
How it was run: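 Competition binding at mouse sst3, read at steady-state equilibrium. Read-out is IC50.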

Mus musculus [5] = experiment: Antidiabetic activity in lean C57BL/6N mouse assessed as reduction in dextrose-induced glucose excursion at 2 mg/kg, po administered 1 hr before dextrose challenge measured by intraperitoneal glucose tolerance test; format: functional; parameters: scale not given: the % may be the effect or the level left
How it was run: (§2)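 Lean C57BL/6N Tac mice were fasted 5–6 h, then given test agent at 2 or 10 mg/kg 1 h before a dextrose challenge. Glucose tolerance was tested with ip dextrose (ipGTT) or oral dextrose (OGTT). Blood glucose excursion was followed and compared with dextrose alone.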

[6] = Half life in C57BL/6N mouse at 1 mg/kg, iv and 2 mg/kg, po; format: ADME, organism-based; settings: in vivo
[7] = molecular target: Somatostatin receptor type 4 (Homo sapiens, UniProt P31391); experiment: Binding affinity to human SST4 receptor expressed in CHO cells; format: cell-based
[8] = molecular target: Somatostatin receptor type 1 (Homo sapiens, UniProt P30872); experiment: Binding affinity to human SST1 receptor expressed in CHO cells; format: cell-based
[9] = Volume of distribution at steady state in C57BL/6N mouse at 1 mg/kg, iv and 2 mg/kg, po; format: ADME, organism-based; settings: in vivo, read-out: Vdss
[10] = molecular target: Somatostatin receptor type 4 (Mus musculus, UniProt P49660); experiment: Binding affinity to mouse SST4 receptor expressed in CHO cells; format: cell-based
Mus musculus [11] = experiment: Antidiabetic activity in lean C57BL/6N mouse assessed as reduction in dextrose-induced glucose excursion at 10 mg/kg, po administered 1 hr before dextrose challenge measured by oral glucose tolerance test; format: functional; parameters: scale not given: the % may be the effect or the level left; how it was run: as §2
[12] = Oral bioavailability in C57BL/6N mouse at 2 mg/kg; format: ADME, organism-based; settings: in vivo
Mus musculus [13] = experiment: Antidiabetic activity in sst3-wild-type lean C57BL/6N mouse assessed as reduction in dextrose-induced glucose excursion at 10 mg/kg, po administered 1 hr before dextrose challenge measured by intraperitoneal glucose tolerance test; format: functional; parameters: scale not given: the % may be the effect or the level left
How it was run: (§3)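 Wild-type and sst3 knockout mice were studied side by side in an ipGTT. They were predosed with 10 mg/kg 1 h before a 2 g/kg dextrose challenge. Read-out was total blood glucose AUC, compared with dextrose alone.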

[14] = Activation of glucose-stimulated insulin secretion in C57BL/6J mouse pancreatic islets at 10 uM after 1 hr by ELISA in presence of 16 mM glucose relative to DMSO; format: functional; settings: Pancreatic islet; how it was run: as §1
[15] = molecular target: T3, Somatostatin receptor type 5 (Mus musculus, UniProt O08858); experiment: Binding affinity to mouse SST5 receptor expressed in CHO cells; format: cell-based
T3 sequence (O08858 whole entry): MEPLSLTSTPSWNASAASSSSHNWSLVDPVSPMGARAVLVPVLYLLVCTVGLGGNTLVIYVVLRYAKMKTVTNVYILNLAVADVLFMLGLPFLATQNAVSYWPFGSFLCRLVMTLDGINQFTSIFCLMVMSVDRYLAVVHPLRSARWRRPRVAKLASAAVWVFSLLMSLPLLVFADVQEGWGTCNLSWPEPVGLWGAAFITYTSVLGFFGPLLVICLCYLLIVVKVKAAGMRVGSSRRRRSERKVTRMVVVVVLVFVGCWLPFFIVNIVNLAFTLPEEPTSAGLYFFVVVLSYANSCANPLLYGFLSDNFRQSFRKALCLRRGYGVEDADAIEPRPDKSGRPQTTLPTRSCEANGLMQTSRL

[16] = molecular target: Somatostatin receptor type 2 (Homo sapiens, UniProt P30874); experiment: Binding affinity to human SST2 receptor expressed in CHO cells; format: cell-based
[17] = molecular target: Somatostatin receptor type 2 (Mus musculus, UniProt P30875); experiment: Binding affinity to mouse SST2 receptor expressed in CHO cells; format: cell-based
[18] = molecular target: Somatostatin receptor type 5 (Homo sapiens, UniProt P35346); experiment: Binding affinity to human SST5 receptor expressed in CHO cells; format: cell-based
[19] = molecular target: Voltage-gated L-type calcium channel (Homo sapiens, UniProt Q13936+Q13698+Q01668+O60840); experiment: Binding affinity to L-type calcium channel
Mus musculus [20] = experiment: Dose normalized AUC in C57BL/6N mouse at 2 mg/kg, po; format: ADME, organism-based; parameters: dose 2 mg/kg, route oral; settings: in vivo
[21] = Activation of glucose-stimulated insulin secretion in C57BL/6J mouse pancreatic islets at 10 uM after 1 hr by ELISA in presence of 16 mM glucose and 50 nM sst3 agonist octreotide; format: functional; settings: Pancreatic islet; how it was run: as §1
[22] = Cmax in C57BL/6N mouse at 2 mg/kg, po; format: ADME, organism-based; parameters: dose 2 mg/kg, route oral; settings: in vivo
Mus musculus [23] = experiment: Antidiabetic activity in po dosed lean C57BL/6N mouse assessed as reduction in dextrose-induced glucose excursion administered 1 hr before dextrose challenge measured by glucose tolerance test; format: functional, organism-based; how it was run: as §2
Mus musculus [24] = experiment: Antidiabetic activity in lean C57BL/6N mouse assessed as reduction in dextrose-induced glucose excursion at 10 mg/kg, po administered 1 hr before dextrose challenge measured by intraperitoneal glucose tolerance test; format: functional; parameters: scale not given: the % may be the effect or the level left; how it was run: as §2
Mus musculus [25] = experiment: Antidiabetic activity in sst3-knockout lean C57BL/6N mouse assessed as elevation in plasma insulin level at 10 mg/kg, po administered 1 hr before dextrose challenge measured after 10 mins; format: functional, organism-based; parameters: dose 10 mg/kg
How it was run: (§4)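 Wild-type and sst3 knockout mice were predosed at −60 min with 10 mg/kg, then given a dextrose challenge. Plasma insulin was measured 10 min after dextrose. n = 5.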

[26] = molecular target: Somatostatin receptor type 1 (Mus musculus, UniProt P30873); experiment: Binding affinity to mouse SST1 receptor expressed in CHO cells; format: cell-based
[27] = Clearance in C57BL/6N mouse at 1 mg/kg, iv and 2 mg/kg, po; format: ADME, organism-based; settings: in vivo
Mus musculus [28] = experiment: Antidiabetic activity in sst3-knockout lean C57BL/6N mouse assessed as reduction in dextrose-induced glucose excursion at 10 mg/kg, po administered 1 hr before dextrose challenge measured by intraperitoneal glucose tolerance test; format: functional, organism-based; parameters: dose 10 mg/kg; how it was run: as §3
[29] = molecular target: T2, Somatostatin receptor type 3; experiment: Antagonist activity at mouse SST3 receptor expressed in CHO cells assessed as inhibition of forskolin/SS-14-stimulated cAMP accumulation preincubated for 15 mins before SS-14 challenge measured after 1 hr by time-resolved fluorescence analysis; format: functional, cell-based
How it was run: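 Functional antagonism at mouse sst3 against SS-14, run as a cAMP accumulation challenge after the test molecule is prebound. Read-out is IC50.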

Mus musculus [30] = experiment: Antidiabetic activity in lean C57BL/6N mouse assessed as reduction in dextrose-induced glucose excursion at 2 mg/kg, po administered 1 hr before dextrose challenge measured by oral glucose tolerance test; format: functional; parameters: scale not given: the % may be the effect or the level left; how it was run: as §2
Mus musculus [31] = experiment: Antidiabetic activity in wild-type lean C57BL/6N mouse assessed as elevation in plasma insulin level at 10 mg/kg, po administered 1 hr before dextrose challenge measured after 10 mins; format: functional; how it was run: as §4
[32] = Inhibition of glucose-stimulated insulin secretion in C57BL/6J mouse pancreatic islets at 50 nM after 1 hr by ELISA; format: functional, Pancreatic islet; parameters: scale not given: the % may be the effect or the level left
How it was run: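 Islets isolated from normal C57BL/6J mice were incubated at basal (2 mM) and stimulatory (16 mM) glucose, and insulin secretion was measured. DMSO served as the negative control and GLP-1 at 10 nM as the positive control. n = 4.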

[33] = molecular target: Voltage-gated inwardly rectifying potassium channel KCNH2 (Homo sapiens, UniProt Q12809); experiment: Displacement of [35S]MK499 from human Erg expressed in HEK293 cells after 60 mins by scintillation counting; format: cell-based
Sequence of Voltage-gated inwardly rectifying potassium channel KCNH2 (Q12809 whole entry): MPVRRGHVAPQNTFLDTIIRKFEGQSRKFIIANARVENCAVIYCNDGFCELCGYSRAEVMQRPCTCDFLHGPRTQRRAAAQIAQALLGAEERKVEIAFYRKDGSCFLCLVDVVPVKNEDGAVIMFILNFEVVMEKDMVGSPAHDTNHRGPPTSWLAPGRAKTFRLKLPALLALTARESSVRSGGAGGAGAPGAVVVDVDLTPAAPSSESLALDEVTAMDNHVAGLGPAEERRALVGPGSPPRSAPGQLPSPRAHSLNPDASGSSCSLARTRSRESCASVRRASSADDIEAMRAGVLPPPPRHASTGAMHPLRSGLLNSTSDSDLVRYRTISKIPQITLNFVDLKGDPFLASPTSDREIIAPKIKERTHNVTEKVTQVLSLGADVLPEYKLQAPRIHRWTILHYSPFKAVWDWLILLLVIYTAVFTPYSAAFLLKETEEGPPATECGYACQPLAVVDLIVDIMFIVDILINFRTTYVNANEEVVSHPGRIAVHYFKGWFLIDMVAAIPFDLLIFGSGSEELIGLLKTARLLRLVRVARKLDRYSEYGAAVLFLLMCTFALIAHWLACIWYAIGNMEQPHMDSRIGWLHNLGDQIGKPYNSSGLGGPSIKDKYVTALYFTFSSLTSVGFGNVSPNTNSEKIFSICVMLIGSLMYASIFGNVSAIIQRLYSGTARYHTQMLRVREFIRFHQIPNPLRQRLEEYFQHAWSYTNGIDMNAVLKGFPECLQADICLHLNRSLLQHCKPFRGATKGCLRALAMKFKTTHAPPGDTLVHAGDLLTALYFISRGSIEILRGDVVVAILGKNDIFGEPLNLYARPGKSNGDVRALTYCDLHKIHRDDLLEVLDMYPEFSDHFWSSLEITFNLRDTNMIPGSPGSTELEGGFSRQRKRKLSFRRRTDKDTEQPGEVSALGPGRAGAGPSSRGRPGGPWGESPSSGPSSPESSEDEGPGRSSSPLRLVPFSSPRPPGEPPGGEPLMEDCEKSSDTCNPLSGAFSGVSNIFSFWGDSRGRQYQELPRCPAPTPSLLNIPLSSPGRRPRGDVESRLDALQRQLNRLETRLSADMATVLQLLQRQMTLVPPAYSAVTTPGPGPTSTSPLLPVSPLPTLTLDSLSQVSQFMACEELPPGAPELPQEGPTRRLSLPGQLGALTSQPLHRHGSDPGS

T1 sequence (P32745 whole entry): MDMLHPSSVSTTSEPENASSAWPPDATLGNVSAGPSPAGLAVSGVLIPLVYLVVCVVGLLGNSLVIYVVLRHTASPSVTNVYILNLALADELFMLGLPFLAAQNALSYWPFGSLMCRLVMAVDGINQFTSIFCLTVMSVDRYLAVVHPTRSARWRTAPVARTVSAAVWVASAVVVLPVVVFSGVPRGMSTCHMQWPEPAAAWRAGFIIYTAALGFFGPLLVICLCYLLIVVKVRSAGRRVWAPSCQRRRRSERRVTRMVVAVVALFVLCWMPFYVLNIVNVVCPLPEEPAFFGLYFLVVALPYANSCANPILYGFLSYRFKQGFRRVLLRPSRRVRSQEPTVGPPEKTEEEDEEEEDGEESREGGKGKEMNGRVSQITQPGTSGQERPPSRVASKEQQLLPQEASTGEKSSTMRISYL
T2 sequence (P30935 whole entry): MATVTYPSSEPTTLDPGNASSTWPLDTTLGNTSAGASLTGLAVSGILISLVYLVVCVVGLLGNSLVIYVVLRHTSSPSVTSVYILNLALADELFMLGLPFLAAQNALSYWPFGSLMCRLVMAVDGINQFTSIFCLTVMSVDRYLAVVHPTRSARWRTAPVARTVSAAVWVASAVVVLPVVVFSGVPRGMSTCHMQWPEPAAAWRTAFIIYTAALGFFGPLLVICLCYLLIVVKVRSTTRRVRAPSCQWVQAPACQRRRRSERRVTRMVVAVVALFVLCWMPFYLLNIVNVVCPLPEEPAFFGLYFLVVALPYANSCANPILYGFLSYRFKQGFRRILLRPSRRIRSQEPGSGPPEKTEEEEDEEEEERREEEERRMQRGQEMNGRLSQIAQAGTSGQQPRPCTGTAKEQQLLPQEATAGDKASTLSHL
Sequence of Somatostatin receptor type 1 (Mus musculus, UniProt P30873) (P30873 whole entry): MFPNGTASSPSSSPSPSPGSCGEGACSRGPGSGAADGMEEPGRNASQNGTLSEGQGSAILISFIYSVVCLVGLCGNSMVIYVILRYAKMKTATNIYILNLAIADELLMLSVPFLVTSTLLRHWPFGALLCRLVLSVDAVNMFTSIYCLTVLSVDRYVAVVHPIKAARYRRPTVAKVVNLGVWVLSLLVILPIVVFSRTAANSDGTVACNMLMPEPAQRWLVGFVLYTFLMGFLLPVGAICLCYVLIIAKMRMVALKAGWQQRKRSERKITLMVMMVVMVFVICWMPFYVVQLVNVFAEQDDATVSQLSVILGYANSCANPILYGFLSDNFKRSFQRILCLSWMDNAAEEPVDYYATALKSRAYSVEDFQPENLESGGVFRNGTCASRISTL
Sequence of Somatostatin receptor type 4 (Homo sapiens, UniProt P31391) (P31391 whole entry): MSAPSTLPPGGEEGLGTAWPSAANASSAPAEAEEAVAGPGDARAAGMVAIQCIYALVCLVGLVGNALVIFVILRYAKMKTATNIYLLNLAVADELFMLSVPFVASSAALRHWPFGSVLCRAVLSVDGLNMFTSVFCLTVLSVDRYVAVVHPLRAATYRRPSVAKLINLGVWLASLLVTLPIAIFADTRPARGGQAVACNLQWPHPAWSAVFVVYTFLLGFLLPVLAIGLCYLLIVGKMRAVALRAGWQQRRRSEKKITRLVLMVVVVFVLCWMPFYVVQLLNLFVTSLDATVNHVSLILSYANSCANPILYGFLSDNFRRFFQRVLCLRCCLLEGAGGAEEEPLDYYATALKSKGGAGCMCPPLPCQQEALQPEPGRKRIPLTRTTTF
Sequence of Somatostatin receptor type 2 (Mus musculus, UniProt P30875) (P30875 whole entry): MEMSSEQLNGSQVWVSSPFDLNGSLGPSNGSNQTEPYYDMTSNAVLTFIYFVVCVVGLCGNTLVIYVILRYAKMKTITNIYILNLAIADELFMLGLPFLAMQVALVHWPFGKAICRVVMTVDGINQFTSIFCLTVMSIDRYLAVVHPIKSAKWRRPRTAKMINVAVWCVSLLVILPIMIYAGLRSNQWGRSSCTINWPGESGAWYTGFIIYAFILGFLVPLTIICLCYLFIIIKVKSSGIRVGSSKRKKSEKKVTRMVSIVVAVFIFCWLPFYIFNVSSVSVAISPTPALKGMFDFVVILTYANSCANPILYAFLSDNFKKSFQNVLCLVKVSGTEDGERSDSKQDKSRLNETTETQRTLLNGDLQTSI
Sequence of Somatostatin receptor type 4 (Mus musculus, UniProt P49660) (P49660 as listed by the source): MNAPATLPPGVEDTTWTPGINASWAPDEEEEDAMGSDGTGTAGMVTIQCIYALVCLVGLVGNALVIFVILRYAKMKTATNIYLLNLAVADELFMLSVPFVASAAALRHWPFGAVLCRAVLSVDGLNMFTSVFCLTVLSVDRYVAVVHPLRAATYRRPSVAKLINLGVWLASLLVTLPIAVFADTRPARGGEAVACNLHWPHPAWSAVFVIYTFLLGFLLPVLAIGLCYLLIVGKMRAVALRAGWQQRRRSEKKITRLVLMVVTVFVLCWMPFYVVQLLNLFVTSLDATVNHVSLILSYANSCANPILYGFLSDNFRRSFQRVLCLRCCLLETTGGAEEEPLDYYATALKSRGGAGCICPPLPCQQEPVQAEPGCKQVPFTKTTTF
Sequence of Somatostatin receptor type 2 (Homo sapiens, UniProt P30874) (P30874 whole entry): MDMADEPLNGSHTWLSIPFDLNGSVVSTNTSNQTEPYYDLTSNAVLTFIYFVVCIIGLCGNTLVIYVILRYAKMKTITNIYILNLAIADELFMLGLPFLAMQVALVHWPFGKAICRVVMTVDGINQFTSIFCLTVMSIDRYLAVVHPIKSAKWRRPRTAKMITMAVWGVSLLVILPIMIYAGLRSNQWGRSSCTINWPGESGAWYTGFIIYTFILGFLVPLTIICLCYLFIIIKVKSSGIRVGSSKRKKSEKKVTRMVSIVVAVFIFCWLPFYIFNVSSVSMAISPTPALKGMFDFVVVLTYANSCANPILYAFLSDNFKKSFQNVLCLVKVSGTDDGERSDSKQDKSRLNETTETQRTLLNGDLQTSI
Sequence of Somatostatin receptor type 1 (Homo sapiens, UniProt P30872) (P30872 whole entry): as the sequence (P30873 whole entry) above, with A25G, C26G, S32A, A385T, S389T counted along it
Sequence of Somatostatin receptor type 5 (Homo sapiens, UniProt P35346) (P35346 whole entry): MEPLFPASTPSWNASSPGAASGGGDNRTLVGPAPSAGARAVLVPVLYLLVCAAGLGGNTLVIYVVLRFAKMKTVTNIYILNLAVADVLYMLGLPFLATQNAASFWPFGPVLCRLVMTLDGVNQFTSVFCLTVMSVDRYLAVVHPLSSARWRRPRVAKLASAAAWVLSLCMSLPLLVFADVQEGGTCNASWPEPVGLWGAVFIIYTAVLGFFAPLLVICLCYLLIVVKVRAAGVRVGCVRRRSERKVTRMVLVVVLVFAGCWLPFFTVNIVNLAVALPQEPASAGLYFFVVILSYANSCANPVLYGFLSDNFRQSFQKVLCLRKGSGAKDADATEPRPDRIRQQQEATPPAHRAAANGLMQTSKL

IC50 [1]: 390 nM
IC50 [2]: 1200 nM
Structure (SMILES): c1ccc(-c2c[nH]c([C@H]3Cc4c([nH]c5ccccc45)[C@H](C4CCOCC4)N3)n2)cc1

IC50 [1]: 220 nM
IC50 [2]: 380 nM
Structure (SMILES): [O-][S+]1CCC(C2N[C@@H](c3nc(-c4ccccc4)c[nH]3)Cc3c2[nH]c2ccccc32)CC1 (single isomer, unassigned; isomer 1)

IC50 [4]: 8.9 nM
IC50 [1]: 14 nM
half-life [6]: 96 min
IC50 [7]: > 1000 nM
IC50 [8]: > 1000 nM
Vd [9]: 1.6 L/kg
IC50 [10]: > 10000 nM
IC50 [2]: 22 nM
bioavailability [12]: 45%
IC50 [15]: > 10000 nM
IC50 [16]: > 1000 nM
IC50 [17]: > 10000 nM
IC50 [18]: > 1000 nM
IC50 [19]: 1900 nM
AUC/dose (Mus musculus [20]): 1.3 µM·h/mg
Cmax [22]: 840 nM
IC50 [26]: > 10000 nM
clearance [27]: 15 mL/min/kg
IC50 [29]: 16 nM
Structure (SMILES): c1ccc(-c2c[nH]c([C@H]3Cc4c([nH]c5ccccc45)[C@@H](C4CCOCC4)N3)n2)cc1
Activity [3]: inactive
Activity (Mus musculus [5]): 58%
Activity (Mus musculus [11]): 67%
Activity (Mus musculus [13]): 26%
Activity [14]: 44%
Activity [21]: Active
Activity (Mus musculus [23]): Dose-dependent effect
Activity (Mus musculus [24]): 78%
Activity (Mus musculus [25]): inactive
Activity (Mus musculus [28]): inactive
Activity (Mus musculus [30]): 66%
Activity (Mus musculus [31]): 50%

IC50 [1]: 7 nM
IC50 [2]: 1000 nM
Structure (SMILES): CC(C)(C)OC(=O)N1CCC(C2N[C@@H](c3nc(-c4ccccc4)c[nH]3)Cc3c2[nH]c2ccccc32)CC1 (some centres undefined)

Structure (SMILES): C[C@@H](O)[C@H](CO)NC(=O)[C@@H]1CSSC[C@H](NC(=O)[C@H](N)Cc2ccccc2)C(=O)N[C@@H](Cc2ccccc2)C(=O)N[C@H](Cc2c[nH]c3ccccc23)C(=O)N[C@@H](CCCCN)C(=O)N[C@@H]([C@@H](C)O)C(=O)N1 (H-[dF]CF[dW]KTC-{Threoninol(2S,3R)}; disulfide 2-7)
Activity [32]: 39%

IC50 [1]: 16 nM
IC50 [2]: 46 nM
Structure (SMILES): CC(=O)N1CCC(C2N[C@@H](c3nc(-c4ccccc4)c[nH]3)Cc3c2[nH]c2ccccc32)CC1 (some centres undefined)
IC50 [33]: 9800 nM

half-life [6]: 8.4 min
Vd [9]: 8.1 L/kg
bioavailability [12]: 15%
IC50 [19]: 308 nM
AUC/dose (Mus musculus [20]): 0.07 µM·h/mg
Cmax [22]: 60 nM
clearance [27]: 95 mL/min/kg
Structure (SMILES): c1ccc(-c2c[nH]c([C@H]3Cc4c([nH]c5ccccc45)C(C4CCCCC4)N3)n2)cc1 (some centres undefined)

IC50 [1]: 4 nM
IC50 [2]: 66 nM
Structure (SMILES): COC(=O)N1CCC(C2N[C@@H](c3nc(-c4ccccc4)c[nH]3)Cc3c2[nH]c2ccccc32)CC1 (some centres undefined)
IC50 [33]: 700 nM

IC50 [1]: 1.7 nM
IC50 [2]: 10 nM
Structure (SMILES): c1ccc(-c2c[nH]c([C@H]3Cc4c([nH]c5ccccc45)C(C4CCSCC4)N3)n2)cc1 (some centres undefined)
IC50 [33]: 120 nM
